According to ChEMBL document CHEMBL1157072 (Bioorg Med Chem, 2010):
Converted amounts (≈) assume the structure as drawn.

Assays:
Staphylococcus aureus [1] = test: Antibacterial activity against Staphylococcus aureus NCTC 8325 after 16 to 20 hrs by broth microdilution method; format: functional
In short: (§1)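 Broth microdilution in cation-adjusted Mueller Hinton broth. Compounds were serially diluted twofold in DMSO at 50-fold final strength (2% DMSO final). The inoculum was 1 × 10^4 cells per well. Plates were incubated at 37 °C for 16–20 h, and growth was read as absorbance at 600 nm.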

[2] = Selectivity ratio of MIC for MBX-1090-resistant Staphylococcus aureus isolate d20A1 to MIC for Staphylococcus aureus NCTC 8325; format: functional
In short: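 Ratio of resistant-mutant MIC to NCTC 8325 MIC. Both MICs came from broth microdilution in cation-adjusted MHB with 2% DMSO final and 1 × 10^4 cells per well, incubated at 37 °C for 16–20 h and read at 600 nm.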

Staphylococcus aureus [3] = test: microbe, parasite or virus in culture; conditions: isolate d20A1
[4] = Dissociation constant, pKa of the compound; format: physicochemical
Staphylococcus aureus [5] = test: Antibacterial activity against Staphylococcus aureus NCTC 8325 after 16 to 20 hrs by broth microdilution method in presence of efflux pump inhibitor reserpine; format: functional
In short: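 Broth microdilution in cation-adjusted MHB with reserpine at 20 µg/ml final in the medium as efflux inhibitor. Twofold DMSO dilutions were made (2% DMSO final) with 1 × 10^4 cells per well. Incubation was 37 °C for 16–20 h, with growth read at 600 nm.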

Staphylococcus aureus [6] = test: Antibacterial activity against Staphylococcus aureus NCTC 8325 harboring genetic deletion of mepR gene after 16 to 20 hrs by broth microdilution method; format: functional; in short: as §1
Staphylococcus aureus [7] = test: Antibacterial activity against Staphylococcus aureus NCTC 8325 harboring genetic deletion of mepRA gene after 16 to 20 hrs by broth microdilution method; format: functional; in short: as §1
Staphylococcus aureus [8] = test: Antibacterial activity against Staphylococcus aureus NCTC 8325 carrying expression vector pG154 after 16 to 20 hrs by broth microdilution method; format: functional; in short: as §1
Staphylococcus aureus [9] = test: Antibacterial activity against Staphylococcus aureus NCTC 8325 carrying expression vector pG154 after 16 to 20 hrs by broth microdilution method in presence of anhydrous tetracycline; format: functional
In short: (§2)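 Broth microdilution in cation-adjusted MHB containing anhydrous tetracycline at 100 ng/ml final to induce the pG154 expression vector. Twofold DMSO compound dilutions were used (2% DMSO final) with 1 × 10^4 cells per well. Incubation was 37 °C for 16–20 h, and absorbance was read at 600 nm.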

Staphylococcus aureus [10] = test: Antibacterial activity against Staphylococcus aureus NCTC 8325 carrying expression vector pG154 with mepA gene after 16 to 20 hrs by broth microdilution method; format: functional; in short: as §1
Staphylococcus aureus [11] = test: Antibacterial activity against Staphylococcus aureus NCTC 8325 carrying expression vector pG154 with mepA gene after 16 to 20 hrs by broth microdilution method in presence of anhydrous tetracycline; format: functional; in short: as §2
Staphylococcus aureus [12] = test: Antibacterial activity against Staphylococcus aureus NCTC 8325 harboring genetic deletion of mepRA gene and carrying expression vector pG154 after 16 to 20 hrs by broth microdilution method; format: functional; in short: as §1
Staphylococcus aureus [13] = test: Antibacterial activity against Staphylococcus aureus NCTC 8325 harboring genetic deletion of mepRA gene and carrying expression vector pG154 after 16 to 20 hrs by broth microdilution method in presence of anhydrous tetracycline; format: functional; in short: as §2
Staphylococcus aureus [14] = test: Antibacterial activity against Staphylococcus aureus NCTC 8325 harboring genetic deletion of mepRA gene and carrying expression vector pG154 with mepA gene after 16 to 20 hrs by broth microdilution method; format: functional; in short: as §1
Staphylococcus aureus [15] = test: Antibacterial activity against Staphylococcus aureus NCTC 8325 harboring genetic deletion of mepRA gene and carrying expression vector pG154 with mepA gene after 16 to 20 hrs by broth microdilution method in presence of anhydrous tetracycline; format: functional; in short: as §2
Staphylococcus aureus [16] = test: Upregulation of mepA gene expression in MBX-1090-resistant Staphylococcus aureus isolate d20A1 at 0.4 ug/ml by RT-PCR analysis relative to wild type; format: functional
Staphylococcus aureus [17] = test: Upregulation of mepB gene expression in MBX-1090-resistant Staphylococcus aureus isolate d20A1 at 0.4 ug/ml by RT-PCR analysis relative to wild type; format: functional
Staphylococcus aureus [18] = test: Upregulation of conventional hypothetical protein mRNA expression in MBX-1090-resistant Staphylococcus aureus isolate d20A1 at 0.4 ug/ml by RT-PCR analysis relative to wild type; format: functional
Staphylococcus aureus [19] = test: Downregulation of protein A gene expression in MBX-1090-resistant Staphylococcus aureus isolate d20A1 at 0.4 ug/ml by RT-PCR analysis relative to wild type; format: functional
Staphylococcus aureus [20] = test: Modulation of ribH gene expression in MBX-1090-resistant Staphylococcus aureus isolate d20A1 at 0.4 ug/ml by RT-PCR analysis relative to wild type; format: functional
Staphylococcus aureus [21] = test: Modulation of ribA gene expression in MBX-1090-resistant Staphylococcus aureus isolate d20A1 at 0.4 ug/ml by RT-PCR analysis relative to wild type; format: functional
Staphylococcus aureus [22] = test: Modulation of ribE gene expression in MBX-1090-resistant Staphylococcus aureus isolate d20A1 at 0.4 ug/ml by RT-PCR analysis relative to wild type; format: functional
Staphylococcus aureus [23] = test: Modulation of ribD gene expression in MBX-1090-resistant Staphylococcus aureus isolate d20A1 at 0.4 ug/ml by RT-PCR analysis relative to wild type; format: functional

O=C(O)c1cn(C2CC2)c2cc(N3CCNCC3)c(F)cc2c1=O [CIPROFLOXACIN]
MIC (Staphylococcus aureus [1]): 0.195 µg/mL (≈ 0.589 µM)
Selectivity ratio [2]: 2
MIC (Staphylococcus aureus [3]): 0.391 µg/mL (≈ 1.18 µM)

CN[C@@H]1[C@H](O)[C@H](NC)[C@H]2O[C@@]3(O)C(=O)C[C@@H](C)O[C@H]3O[C@@H]2[C@H]1O [SPECTINOMYCIN]
MIC (Staphylococcus aureus [1]): 128 µg/mL (≈ 385 µM)
MIC (Staphylococcus aureus [3]): 128 µg/mL (≈ 385 µM)

c1cc2cc(-c3ccc(-c4cc5ccc(C6=NCCN6)cc5[nH]4)cc3)[nH]c2cc1C1=NCCN1
pKa [4]: 9.6
MIC (Staphylococcus aureus [1]): 0.25 µg/mL (≈ 0.562 µM)
MIC (Staphylococcus aureus [5]): 0.125 µg/mL
MIC (Staphylococcus aureus [6]): 0.25 µg/mL (≈ 0.562 µM)
MIC (Staphylococcus aureus [7]): 0.5 µg/mL (≈ 1.12 µM)
MIC (Staphylococcus aureus [8]): 0.5 µg/mL (≈ 1.12 µM)
MIC (Staphylococcus aureus [9]): 1 µg/mL
MIC (Staphylococcus aureus [10]): 0.5 µg/mL (≈ 1.12 µM)
MIC (Staphylococcus aureus [11]): 0.25 µg/mL
MIC (Staphylococcus aureus [12]): 0.5 µg/mL (≈ 1.12 µM)
MIC (Staphylococcus aureus [13]): 0.5 µg/mL
MIC (Staphylococcus aureus [14]): 0.25 µg/mL (≈ 0.562 µM)
MIC (Staphylococcus aureus [15]): 8 µg/mL
fold change (FC) (Staphylococcus aureus [16]): 8.7
fold change (FC) (Staphylococcus aureus [17]): 4.2
fold change (FC) (Staphylococcus aureus [18]): 6.8
fold change (FC) (Staphylococcus aureus [19]): 3.1
fold change (FC) (Staphylococcus aureus [20]): 2.1
fold change (FC) (Staphylococcus aureus [21]): 1.2
fold change (FC) (Staphylococcus aureus [22]): 1.2
fold change (FC) (Staphylococcus aureus [23]): 1.3
MIC (Staphylococcus aureus [3]): 0.5 µg/mL (≈ 1.12 µM)

CCn1cc(C(=O)O)c(=O)c2ccc(C)nc21 [NALIDIXIC ACID]
MIC (Staphylococcus aureus [1]): 100 µg/mL (≈ 431 µM)
MIC (Staphylococcus aureus [3]): 50 µg/mL (≈ 215 µM)

c1cc2cc(-c3ccc4cc(-c5ccc6oc(C7=NCCN7)cc6c5)[nH]c4c3)[nH]c2cc1C1=NCCN1
MIC (Staphylococcus aureus [1]): 0.5 µg/mL (≈ 1.03 µM)
MIC (Staphylococcus aureus [5]): 0.25 µg/mL
MIC (Staphylococcus aureus [6]): 0.5 µg/mL (≈ 1.03 µM)
MIC (Staphylococcus aureus [7]): 1 µg/mL (≈ 2.06 µM)
MIC (Staphylococcus aureus [8]): 1 µg/mL (≈ 2.06 µM)
MIC (Staphylococcus aureus [9]): 1 µg/mL
MIC (Staphylococcus aureus [10]): 1 µg/mL (≈ 2.06 µM)
MIC (Staphylococcus aureus [11]): 0.25 µg/mL
MIC (Staphylococcus aureus [12]): 1 µg/mL (≈ 2.06 µM)
MIC (Staphylococcus aureus [13]): 0.5 µg/mL
MIC (Staphylococcus aureus [14]): 0.5 µg/mL (≈ 1.03 µM)
MIC (Staphylococcus aureus [15]): 0.5 µg/mL
MIC (Staphylococcus aureus [3]): 1 µg/mL (≈ 2.06 µM)

N=C(N)c1ccc(-c2cc3ccc(C(=N)N)cc3[nH]2)cc1 [DAPI]
pKa [4]: 11.6

CO[C@@H]1[C@@H](OC(N)=O)[C@@H](O)[C@H](Oc2ccc3c(O)c(NC(=O)c4ccc(O)c(CC=C(C)C)c4)c(=O)oc3c2C)OC1(C)C [NOVOBIOCIN]
MIC (Staphylococcus aureus [1]): 0.125 µg/mL (≈ 0.204 µM)
MIC (Staphylococcus aureus [3]): 0.125 µg/mL (≈ 0.204 µM)

CO[C@H]1/C=C/O[C@@]2(C)Oc3c(C)c(O)c4c(O)c(c(/C=N/N5CCN(C)CC5)c(O)c4c3C2=O)NC(=O)/C(C)=C\C=C\[C@H](C)[C@H](O)[C@@H](C)[C@@H](O)[C@@H](C)[C@H](OC(C)=O)[C@@H]1C [RIFAMPIN]
MIC (Staphylococcus aureus [1]): 0.0122 µg/mL (≈ 0.0148 µM)
MIC (Staphylococcus aureus [3]): 0.0122 µg/mL (≈ 0.0148 µM)

CC1(C)S[C@@H]2[C@H](NC(=O)[C@H](N)c3ccccc3)C(=O)N2[C@H]1C(=O)O [AMPICILLIN]
MIC (Staphylococcus aureus [1]): 0.0625 µg/mL (≈ 0.179 µM)
MIC (Staphylococcus aureus [3]): 0.0625 µg/mL (≈ 0.179 µM)

GENTAMICIN
MIC (Staphylococcus aureus [1]): 0.25 µg/mL

NC[C@H]1O[C@H](O[C@H]2[C@H](O)[C@@H](O[C@H]3O[C@H](CO)[C@@H](O)[C@H](N)[C@H]3O)[C@H](N)C[C@@H]2N)[C@H](O)[C@@H](O)[C@@H]1O [KANAMYCIN]
MIC (Staphylococcus aureus [1]): 2 µg/mL (≈ 4.13 µM)
Selectivity ratio [2]: 4
MIC (Staphylococcus aureus [3]): 8 µg/mL (≈ 16.5 µM)
